GASC1 inh = blocks human GASC-1 (KDM4C) demethylase activity | Q9H3R0 | hit rate 0.15% among 96,000 | GST-KDM4C 2-372, H3K9me3 peptide, LANCE TR-FRET | inhibition, % at 12.5 µM;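 active = mean replicate inhibition above about 25%, with at least 55% of replicates also reaching it, limit read from the data, passing the limit was not always enough; inconclusive = only one of those two conditions met; inactive = neither condition met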
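Test system: N-terminal GST-fused human GASC-1 (KDM4C) fragment, residues 2-372; quantity: GASC-1 enzyme at 10 nM final in reaction; dosing: single dose; schedule: 30 min demethylation and 1 h detection at room temperature; signal: LANCE TR-FRET, excitation 340 nm, emissions 618 and 671 nm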
T cruzi growth-1 = T. cruzi proliferation inhibition; inhibition, % at 8.34 µM; T. cruzi beta-gal in NIH3T3, GalScreen luminescence, 90 h; hit rate 5.9% among 77,000;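 active = mean inhibition above about 93%, with at least 55% of replicates each passing it, limit read from the data, passing the limit was not always enough; inconclusive = only one of those two conditions holds; inactive = neither condition holds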
IDH1 mut inh = IDH1 R132H (human) inhibition. O75874. IDH1 R132H reductase, diaphorase/resazurin fluorescence, 60 min. inhibition, % at 10 µM. hit rate 0.18% among 70,000; in the data active = inhibition above about 34%; inconclusive = no clear call, values can overlap the other calls; inactive = below about 11%;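 also: 0% = DMSO and 100% = no enzyme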
Target sequence (O75874 whole entry R132H): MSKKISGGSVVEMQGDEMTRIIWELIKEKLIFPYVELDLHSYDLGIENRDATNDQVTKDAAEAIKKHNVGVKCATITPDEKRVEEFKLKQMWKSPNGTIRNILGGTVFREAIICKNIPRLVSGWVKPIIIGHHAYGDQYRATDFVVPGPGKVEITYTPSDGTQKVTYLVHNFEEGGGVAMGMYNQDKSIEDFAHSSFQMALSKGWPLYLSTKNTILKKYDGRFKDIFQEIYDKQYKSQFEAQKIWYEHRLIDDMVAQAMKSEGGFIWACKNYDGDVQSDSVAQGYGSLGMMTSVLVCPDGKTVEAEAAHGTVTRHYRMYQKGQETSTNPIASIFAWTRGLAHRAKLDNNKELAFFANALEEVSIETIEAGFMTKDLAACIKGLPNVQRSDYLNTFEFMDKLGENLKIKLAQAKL
T cruzi growth-2 = blocks T. cruzi growth in NIH3T3 host cells. shares compounds with T cruzi growth-1. T. cruzi beta-gal in NIH3T3, GalScreen luminescence, 90 h. inhibition, % at 8.35 µM. hit rate 72% among 5,600;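 active = mean replicate inhibition above about 95% and at least 55% of replicates individually reaching it, limit read from the data; inconclusive = only one of the two criteria is met; inactive = neither criterion is met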
T cruzi growth-3 = inhibitors of T. cruzi proliferation; shares compounds with T cruzi growth-1; T. cruzi beta-gal in NIH3T3, GalScreen luminescence, 90 h; hit rate 21% among 5,600; AID 651740; inhibition, % at 2.09 µM;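 active = mean inhibition above about 95%, with at least 55% of replicates also reaching it, limit read from the data; inconclusive = meets just one of the two conditions; inactive = meets neither condition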;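 also: plate controls were neutral control median for no effect and positive control median for full effect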
NIH3T3 tox = kills mouse NIH/3T3 fibroblasts; NIH/3T3 viability, CellTiter-Glo ATP luminescence, 90 h; hit rate 14% among 5,600; shares compounds with T cruzi growth-1; cytotoxicity (signal decrease), % at 8.35 µM;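 active = mean signal decrease across replicates above about 35% based on untreated-well scatter, with enough replicates individually passing, limit read from the data; inconclusive = no rule stated though some were filed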;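 also: 0% = median of neutral control wells and 100% = median of positive control wells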
NIH3T3 tox 2 = cytotoxicity in mouse NIH/3T3 fibroblasts; NIH/3T3 viability, CellTiter-Glo ATP luminescence, 90 h; inhibition, % at 24.9 µM; shares compounds with T cruzi growth-1; hit rate 56% among 5,600;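 active = mean loss of cell viability signal at or above a set limit, and enough replicates individually reaching it; inconclusive = meets only the mean limit or only the replicate share; inactive = meets neither condition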;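 also: 0% = median of neutral control wells and 100% = median of positive control wells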
* marks the source's active call; other numbers are inactive results. The full list was thinned out, with hits kept by preference.

Screening COC(=O)c1cc(NC(=O)COc2ccccc2Cl)cc(C(=O)OC)c1 returned IDH1 mut inh 1.
Screening O=C(Nc1ccccc1)N1CCCCN2[C@@H](CO)[C@@H](c3ccc(-c4ccncc4)cc3)[C@@H]2C1 returned GASC1 inh -2, T cruzi growth-1 inconclusive, T cruzi growth-2 91, T cruzi growth-3 69, NIH3T3 tox 9 and NIH3T3 tox 2 19.
Screening Cc1ccc(N(CC(=O)NC2CCCC2)S(C)(=O)=O)cc1 returned IDH1 mut inh 0.
`O=C(COc1ccccc1[N+](=O)[O-])Nc1ccc(O)c(-c2nc3ccccc3s2)c1` gave IDH1 mut inh 0.
For O=C(COc1ccccc1[N+](=O)[O-])Nc1ccc2nn(-c3ccc(F)cc3)nc2c1 the results were IDH1 mut inh 0.
Screening O=C(CN1CCOCC1)N1CCCCN2[C@H](C1)[C@H](c1ccc(-c3ccccc3)cc1)[C@@H]2CO returned GASC1 inh 0 and T cruzi growth-1 -6.
For COc1ccc(C(=O)COc2ccc(NC(=O)c3ccccc3[N+](=O)[O-])cc2)cc1 the results were IDH1 mut inh 0.
Cc1ccc(S(=O)(=O)N(C)C[C@@H]2Oc3ncc(C#Cc4cccc(F)c4)cc3C(=O)N([C@H](C)CO)C[C@@H]2C)cc1 was read as GASC1 inh -5, T cruzi growth-1 121*, IDH1 mut inh 3, T cruzi growth-2 99*, T cruzi growth-3 51, NIH3T3 tox inconclusive and NIH3T3 tox 2 52*.
C[C@H]1CN([C@@H](C)CO)S(=O)(=O)c2ccc(-c3ccccc3)cc2O[C@@H]1CN(C)Cc1ccccc1 was read as GASC1 inh 0, T cruzi growth-1 80 and IDH1 mut inh 0.
`OC[C@H]1[C@H](c2ccc(Br)cc2)[C@@H]2CN(Cc3cncnc3)CCCCN12` gave GASC1 inh -1, T cruzi growth-1 110*, T cruzi growth-2 97*, T cruzi growth-3 75, NIH3T3 tox -17 and NIH3T3 tox 2 2.
`CC(C)c1ccc(NC(=O)CN(C)S(=O)(=O)c2ccc3ccccc3c2)cc1` gave IDH1 mut inh 0.
For OC[C@H]1[C@H](c2ccc(C#Cc3ccccc3)cc2)[C@@H]2CN(Cc3cncnc3)CCCCN12 the results were GASC1 inh -1, T cruzi growth-1 104*, T cruzi growth-2 107*, T cruzi growth-3 80, NIH3T3 tox 44* and NIH3T3 tox 2 105*.
`COc1ccccc1NC(=O)CSCC#N` gave IDH1 mut inh 0.
Screening COc1ccc(S(=O)(=O)N2CCCCN3[C@H](CO)[C@H](c4ccc(C#CCC(C)C)cc4)[C@@H]3C2)cc1 returned GASC1 inh -1, T cruzi growth-1 inconclusive, T cruzi growth-2 87, T cruzi growth-3 inconclusive, NIH3T3 tox 41* and NIH3T3 tox 2 67*.
For Cc1noc(C)c1S(=O)(=O)Nc1cccc2c1O[C@@H](CN(C)Cc1ccc(C(=O)Nc3ccccc3N)cc1)[C@@H](C)CN([C@H](C)CO)C2=O the results were GASC1 inh 0.
For COc1cccc(C(=O)COc2cccc(NC(=O)c3ccc([N+](=O)[O-])cc3)c2)c1 the results were IDH1 mut inh 0.
O=C(O)c1ccc(NCCCO)c([N+](=O)[O-])c1 was read as IDH1 mut inh 0.
Screening OC[C@@H]1[C@H](c2ccc(C#CC3(O)CCCC3)cc2)[C@H]2CN(Cc3ccncc3)CCCCN12 returned GASC1 inh 0 and T cruzi growth-1 90.
Screening Cc1ccc(S(=O)(=O)Nc2ccc3c(c2)C(=O)N([C@@H](C)CO)C[C@H](C)[C@H](CN(C)S(=O)(=O)c2ccc(Cl)cc2)OCCCC[C@@H](C)O3)cc1 returned GASC1 inh 0, T cruzi growth-1 99*, IDH1 mut inh 2, T cruzi growth-2 102*, T cruzi growth-3 113*, NIH3T3 tox 7 and NIH3T3 tox 2 47*.
Screening Cc1ccc(S(=O)(=O)Nc2ccc3c(c2)C(=O)N([C@@H](C)CO)C[C@@H](C)[C@@H](CN(C)Cc2ccc(Cl)c(Cl)c2)O3)cc1 returned GASC1 inh -2, T cruzi growth-1 119*, T cruzi growth-2 107*, T cruzi growth-3 107*, NIH3T3 tox 18 and NIH3T3 tox 2 103*.
For C[C@H](CO)N1C[C@H](C)[C@@H](CN(C)S(=O)(=O)c2cccs2)Oc2c(NC(=O)Nc3ccc(C(F)(F)F)cc3)cccc2C1=O the results were GASC1 inh -2, T cruzi growth-1 104*, IDH1 mut inh 1, T cruzi growth-2 82, T cruzi growth-3 20, NIH3T3 tox 11 and NIH3T3 tox 2 57*.
For Cc1ccc(CN(CC(N)=O)S(=O)(=O)c2ccc(Cl)cc2)cc1 the results were IDH1 mut inh -1.
COc1cc(NC(=O)c2ccc(Cn3cc(Cl)cn3)o2)c(C(C)=O)cc1OC was read as IDH1 mut inh 0.
For C[C@@H]1CCCCO[C@H](CN(C)Cc2ccc(Cl)c(Cl)c2)[C@@H](C)CN([C@@H](C)CO)C(=O)c2cc(N(C)C)ccc2O1 the results were GASC1 inh 12, T cruzi growth-1 106*, IDH1 mut inh -2, T cruzi growth-2 100*, T cruzi growth-3 106*, NIH3T3 tox 15 and NIH3T3 tox 2 106*.
C/C=C/c1ccc2c(c1)O[C@H](CN(C)C(=O)Nc1ccc(C(F)(F)F)cc1)[C@H](C)CN([C@@H](C)CO)S2(=O)=O was read as GASC1 inh -1, T cruzi growth-1 inconclusive, IDH1 mut inh 0, T cruzi growth-2 99*, T cruzi growth-3 62, NIH3T3 tox 46* and NIH3T3 tox 2 69*.
COc1cccc(C#Cc2cnc3c(c2)C(=O)N([C@H](C)CO)C[C@H](C)[C@@H](CN(C)C(=O)C2CCCCC2)O3)c1 was read as GASC1 inh -2, T cruzi growth-1 101*, T cruzi growth-2 110*, T cruzi growth-3 39, NIH3T3 tox -4 and NIH3T3 tox 2 103*.
`COc1ccc(OCC(=O)Nc2cccc(C(=O)O)c2C)cc1` gave IDH1 mut inh -1.
N#C[C@@H]1[C@@H](c2ccc(-c3ccc(F)cc3)cc2)[C@H](CO)N1c1nc(-c2ccccc2)cs1 was read as GASC1 inh -4, T cruzi growth-1 103*, T cruzi growth-2 107*, T cruzi growth-3 71, NIH3T3 tox 11 and NIH3T3 tox 2 25.
C[C@H]1CN([C@@H](C)CO)C(=O)c2cc(C#CCN(C)C)cnc2O[C@@H]1CN(C)Cc1ccccc1F was read as GASC1 inh 7, T cruzi growth-1 52 and IDH1 mut inh 0.
O=C(CSc1ncccc1C(=O)O)Nc1ccc(Oc2ccccc2)cc1 was read as IDH1 mut inh 0.
